This note sets out measurements from ChEMBL document CHEMBL1806375, “Synthesis, molecular modeling and bio-evaluation of cycloalkyl fused 2-aminopyrimidines as antitubercular and antidiabetic agents” (Bioorg Med Chem Lett, 2011).

≈ marks a conversion by molar mass, not a printed value.

In data set [1] the target is T1, Glycogen phosphorylase, liver form (Rattus norvegicus) (UniProt P09811).
T1 sequence (whole entry): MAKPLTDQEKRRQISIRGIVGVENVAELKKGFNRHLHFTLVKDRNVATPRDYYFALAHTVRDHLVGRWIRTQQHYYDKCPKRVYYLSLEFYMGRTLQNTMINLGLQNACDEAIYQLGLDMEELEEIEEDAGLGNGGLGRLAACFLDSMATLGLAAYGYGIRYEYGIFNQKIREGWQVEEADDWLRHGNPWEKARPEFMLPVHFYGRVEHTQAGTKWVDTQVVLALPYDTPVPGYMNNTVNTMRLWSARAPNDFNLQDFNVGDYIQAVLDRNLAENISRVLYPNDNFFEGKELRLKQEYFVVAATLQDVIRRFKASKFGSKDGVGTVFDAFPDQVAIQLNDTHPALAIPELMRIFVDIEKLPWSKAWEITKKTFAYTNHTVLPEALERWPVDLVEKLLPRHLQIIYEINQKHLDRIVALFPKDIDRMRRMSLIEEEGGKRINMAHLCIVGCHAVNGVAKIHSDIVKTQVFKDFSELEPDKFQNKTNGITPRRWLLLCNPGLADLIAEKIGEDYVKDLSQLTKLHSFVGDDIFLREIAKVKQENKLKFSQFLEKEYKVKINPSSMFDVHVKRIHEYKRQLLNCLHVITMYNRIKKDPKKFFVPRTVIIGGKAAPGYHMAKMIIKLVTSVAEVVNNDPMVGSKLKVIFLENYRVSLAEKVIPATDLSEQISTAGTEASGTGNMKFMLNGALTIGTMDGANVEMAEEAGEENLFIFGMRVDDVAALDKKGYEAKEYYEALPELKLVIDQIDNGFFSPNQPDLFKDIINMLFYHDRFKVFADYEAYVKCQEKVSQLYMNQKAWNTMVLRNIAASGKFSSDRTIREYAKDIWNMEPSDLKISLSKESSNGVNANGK
Briefly: Inhibition of Wistar rat liver glycogen phosphorylase at 100 uM after 30 mins.

The species entered for a further data set is Rattus norvegicus. Briefly: Inhibition of albino rat intestine alpha-glucosidase using p-nitrophenyl-alpha-D-glucopyranoside as substrate at 100 uM.
For data set [2], the system named is Mycobacterium tuberculosis. Description: Antimycobacterial activity against Mycobacterium tuberculosis H37Rv after 30 days by agar microdilution method. The data set is classed as functional. The procedure, abridged:
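Virulent M. tuberculosis H37Rv strain tested by agar microdilution. Isoniazid and ethambutol served as reference drugs. Read-out is the MIC.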

A further data set has as its system Vero. Description: Cytotoxicity against african green monkey Vero cells at 10 times MIC of Mycobacterium tuberculosis H37Rv after 24 hrs by MTS assay. It counts as cell-based. To be noted: chlorocebus sabaeus.
The test system of data set [3] is Mycobacterium tuberculosis. Description: Antimycobacterial activity against Mycobacterium tuberculosis H37Rv infected in mouse bone marrow macrophages assessed as intracellular growth inhibition at 3.12 ug/ml after 4 days. It counts as functional. The conditions noted are these: 96 h, read-out: GI.
A short description of data set [4]: Cytotoxicity against mouse bone marrow macrophages at 10 times MIC after 48 hrs by MTS assay. The data set is classed as cell-based. To be noted: macrophage. Background: Tetrazolium assays rely on reduction of a dye to a coloured formazan, in cell work by metabolically active cells.
Data set [5] concerns Mycobacterium tuberculosis. Description: Antimycobacterial activity against Mycobacterium tuberculosis H37Rv infected in mouse bone marrow macrophages assessed as intracellular growth inhibition after 4 days. The data set is classed as functional.

The term inhibition denotes the change of the read-out against control, counted positive when it falls. The term MIC denotes the lowest concentration that inhibits growth of the organism.

Take `Nc1nc2c(c(-c3cccc4ccccc34)n1)CCC/C2=C\c1cccc2ccccc12`: the inhibition in data set [1] turned out to be 11.3%; in the data set listed under Rattus norvegicus it was 13.7%. In data set [2], this compound showed an MIC of 12.5 µg/mL (≈ 30.2 µM).
`Nc1nc2c(c(-c3ccc(F)cc3)n1)CCC/C2=C\c1ccc(F)cc1` displayed a minimum inhibitory concentration (MIC) in data set [2] of 12.5 µg/mL (≈ 35.8 µM).
The same measure, in the same setting: for `COc1ccc(/C=C2\CCCCc3c2nc(N)nc3-c2ccc(OC)cc2)cc1` the value was more than 12.5 µg/mL; for `Nc1nc2c(c(-c3ccc(Cl)cc3)n1)CCC/C2=C\c1ccc(Cl)cc1`, more than 12.5 µg/mL.
In the case of `Nc1nc2c(c(-c3ccc4ccccc4c3)n1)CCCC/C2=C\c1ccc2ccccc2c1`, the Activity result (with Vero; in data set [4]) was “Non-toxic” each time. The compound further yielded an MIC in data set [2] of 3.12 µg/mL (≈ 7.3 µM). In addition, in data set [3], the inhibition of growth at 3.12 µg/mL was 58%.
For the compound `Nc1nc2c(c(-c3ccccc3)n1)CCC/C2=C\c1ccccc1`, in data set [1], the inhibition is -6.1%. In addition, the MIC in data set [2] amounted to 6.25 µg/mL (≈ 19.9 µM).
For `Nc1nc2c(c(-c3ccc(OCc4ccccc4)cc3)n1)CCC/C2=C\c1ccc(OCc2ccccc2)cc1` the same measures were -0.87% and more than 12.5 µg/mL.
`Nc1nc2c(c(-c3ccc(Cl)cc3)n1)CCCC/C2=C\c1ccc(Cl)cc1`: the inhibition in the data set filed under Rattus norvegicus is 11.4%. Moreover, in data set [2], the MIC was more than 12.5 µg/mL.
In turn, `NNC(=O)c1ccncc1` [ISONIAZID] showed an MIC in data set [2] of 0.75 µg/mL (≈ 5.47 µM). In addition, the “growth inhibition (GI)” value in data set [5] was “>=99%”.
Consider `Nc1nc2c(c(-c3cccc4ccccc34)n1)CCCC/C2=C\c1cccc2ccccc12`, for which, in data set [2], the MIC was more than 12.5 µg/mL.
On the same count and under the same terms, for `COc1cc(/C=C2\CCCc3c2nc(N)nc3-c2cc(OC)c(OC)c(OC)c2)cc(OC)c1OC` the value was more than 12.5 µg/mL.
Still for that read-out and setting: for `CC[C@@H](CO)NCCN[C@@H](CC)CO` [ETHAMBUTOL] the value was 3.25 µg/mL (≈ 15.9 µM).
In the case of `Nc1nc2c(c(-c3ccc4ccccc4c3)n1)CCC/C2=C\c1ccc2ccccc2c1`, the inhibition in data set [1] is -5%; in the data set filed under Rattus norvegicus it was -6%. The compound further showed an MIC in data set [2] of 6.25 µg/mL (≈ 15.1 µM).
For the compound `COc1cc(/C=C2\CCCCc3c2nc(N)nc3-c2cc(OC)c(OC)c(OC)c2)cc(OC)c1OC`, the MIC in data set [2] was more than 12.5 µg/mL.
Turning to `Nc1nc2c(c(-c3ccc(Br)cc3)n1)CCCC/C2=C\c1ccc(Br)cc1`, the inhibition in the data set filed under Rattus norvegicus was -5.86%. The minimum inhibitory concentration (MIC) in data set [2] is more than 12.5 µg/mL.
In the case of `COc1ccc(/C=C2\CCCc3c2nc(N)nc3-c2ccc(OC)cc2)cc1`, the inhibition in data set [1] was -10%. In data set [2], this compound gave an MIC of more than 12.5 µg/mL.
`COc1ccc(/C=C2\CCCc3c2nc(N)nc3-c2ccc(OC)c(OC)c2)cc1OC` showed an MIC in data set [2] of more than 12.5 µg/mL.
Same read-out and setting: under `Nc1nc(Cc2ccco2)c2c(n1)/C(=C/Cc1ccco1)CCC2` stands more than 12.5 µg/mL.
Turning to `Nc1nc2c(c(-c3ccccc3)n1)CCCC/C2=C\c1ccccc1`, the inhibition in the data set listed under Rattus norvegicus was -0.07%. The compound further yielded a minimum inhibitory concentration (MIC) in data set [2] of more than 12.5 µg/mL.
For `Nc1nc(Cc2ccco2)c2c(n1)/C(=C/Cc1ccco1)CCCC2`, the inhibition in data set [1] is 34.3%; in the data set listed under Rattus norvegicus, -4.87%. The compound also gave an MIC in data set [2] of more than 12.5 µg/mL.
The compound `Nc1nc2c(c(-c3ccc(Br)cc3)n1)CCC/C2=C\c1ccc(Br)cc1` displayed an MIC in data set [2] of 12.5 µg/mL (≈ 26.5 µM).
As to `COc1ccc(/C=C2\CCCCc3c2nc(N)nc3-c2ccc(OC)c(OC)c2)cc1OC`, the inhibition in the data set listed under Rattus norvegicus is -6.4%. In data set [2], this compound showed an MIC of 6.25 µg/mL (≈ 14 µM).
